Shown are actives, neighbours in structure and some others; about 1.7% of the full set was active somewhere.
CAL PDZ FP-1: CAL PDZ peptide-binding inhibitors, primary screen, biochemical, fluorescence polarization, Cer-tagged CAL PDZ, HTS; inhibition, % at 20 µM; purified CAL PDZ, TMR-peptide fluorescence polarization, 1 h; AID 504414, 2011; hit rate 0.02% among 330,000; Golgi-associated PDZ and coiled-coil motif-containing protein (Homo sapiens), Q9HD26;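 active = highest replicate inhibition of at least 40%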
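Material: tagged CAL PDZ domain; buffer or medium: 25 mM sodium phosphate pH 7.4, 150 mM NaCl, TCEP, IgG, Thesit; compound dosing: single point, 20 µM; schedule: 1 h incubation at room temperature before polarization reading; measured by: FP readout, S and P plane fluorescence; read-out basis: percent inhibition from loss of millipolarization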
CAL PDZ FP-2: untagged CAL PDZ binding inhibitors, primary screen, biochemical, fluorescence polarization, HTS; Golgi-associated PDZ and coiled-coil motif-containing protein (Homo sapiens), Q9HD26; purified CAL PDZ, TMR-peptide fluorescence polarization, 1 h; inhibition, % at 24.9 µM; hit rate 0.92% among 300,000; AID 602252, 2012;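 active = mean inhibition of at least 30% with at least half of replicates also reaching 30%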
AI-2 QS mod: Vibrio harveyi AI-2 quorum sensing modulators, primary screen, JMH597 strain, luminescence/OD600 ratio | hit rate 0.4% among 300,000 | AID 2094, 2009 | activity change, % at 7.5 µM | Vibrio harveyi JMH597 AI-2 luminescence/OD600 ratio, 9 h; stronger effect = lower value; strain lacks LuxN and CqsS sensors; 0 = neutral-control median; in the data active = activity change below about -75%, passing the limit was not always enough;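 also: luminescence divided by OD600 gain over 9 h not by final OD600 alone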
ARNT TACC3 PPI: disruptors of ARNT/TACC3 protein interaction, primary screen, biochemical, AlphaScreen, single concentration. AlphaScreen His-ARNT PAS-B/GST-TACC3 binding, luminescence; TACC3 fragment carries E629A point mutation. inhibition, % at 9.99 µM. hit rate 0.66% among 390,000;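 active = mean inhibition of replicates at least 50% and at least half of replicates each reaching 50%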
Rce1 inhib: yeast Rce1p protease inhibitors, primary screen, biochemical, fluorescence, cell-free homogeneous; AID 2563, 2010; calls only; CAAX prenyl protease 2 (Saccharomyces cerevisiae (strain ATCC 204508 / S288c)), Q03530; yeast membranes, quenched prenylated peptide cleavage fluorescence; hit rate 0.27% among 290,000;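 active = fall in fluorescence gain of 50% or more versus controls, with final raw signal at or below 3038400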
Target sequence (Q03530 whole entry, looked up): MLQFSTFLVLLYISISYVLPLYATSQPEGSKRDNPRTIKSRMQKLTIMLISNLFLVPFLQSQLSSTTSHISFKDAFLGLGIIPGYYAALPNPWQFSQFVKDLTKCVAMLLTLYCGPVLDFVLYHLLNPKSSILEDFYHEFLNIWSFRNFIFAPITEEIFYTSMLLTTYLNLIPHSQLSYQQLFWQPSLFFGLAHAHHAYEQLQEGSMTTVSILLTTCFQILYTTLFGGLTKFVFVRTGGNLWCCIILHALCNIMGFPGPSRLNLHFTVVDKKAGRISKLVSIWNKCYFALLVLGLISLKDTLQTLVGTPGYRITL
AlphaScreen ctr: AlphaScreen signal interference compounds, dose response, artefact control for ARNT-TACC3 interaction inhibitor project, biochemical, luminescence, cherry-pick. His-ARNT PASB-GST AlphaScreen artifact counter-screen. shares compounds with ARNT TACC3 PPI. AC50, µM (doses to about 68 µM). hit rate 50% among 1,200;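 active = every separate test run was called active for a drop in luminescence, with AC50 within twice the top valid dose, actives reach about 71 µM in these data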
Numbers stand for hits; i = inactive; ? = inconclusive; nt = no result given.

SMILES	CAL PDZ FP-1	CAL PDZ FP-2	AI-2 QS mod	ARNT TACC3 PPI	Rce1 inhib	AlphaScreen ctr
Oc1c(C(c2ccccn2)N2CCC(Cc3ccccc3)CC2)cc(Cl)c2cccnc12 (centres undefined)	nt	nt	?	nt	i	nt
C[C@@H]1CN([C@H](C)CO)C(=O)c2cc(N(C)C)ccc2O[C@@H](C)CCCCO[C@@H]1CN(C)Cc1ccc2c(c1)OCO2	nt	nt	nt	57	nt	58µM
Cc1c(OCC(=O)N2CCN(c3ccccc3)CC2)ccc2c3c(c(=O)oc12)CCCC3	i	i	i	i	i	nt
Cc1ccc(S(=O)(=O)N2c3ccccc3-c3c(ssc3=S)C2(C)C)cc1	i	i	i	i	i	nt
Cc1noc(C)c1NC(=O)Nc1ccc2c(c1)C(=O)N([C@@H](C)CO)C[C@@H](C)[C@H](CN(C)S(=O)(=O)c1cn(C)cn1)OCCCC[C@H](C)O2	nt	nt	nt	i	nt	nt
CCN1C(=O)C2(C(C#N)=C(N)Oc3c2c(C)nn3-c2ccccc2)c2ccccc21 (centres undefined)	i	i	i	i	i	nt
S=C(Nc1ccccc1)N1CCN(c2ccccc2)CC1	i	nt	nt	i	nt	nt
O=C(Nc1nccs1)c1cnccn1	i	nt	i	51	i	i
O=C(C[C@@H]1C=C[C@@H](NC(=O)c2ccc3c(c2)OCO3)[C@H](CO)O1)NCc1ccc(Cl)cc1	nt	nt	nt	i	nt	nt
c1ccc(-c2n[nH]c(-c3ccccn3)n2)nc1	i	i	i	60	i	7.5µM
O=S(=O)(NC1CCN(Cc2ccc(OCCO)cc2)CC1)c1cccc2cccnc12	nt	nt	nt	113	nt	25µM
COC(=O)c1ccc(Sc2ccccn2)c([N+](=O)[O-])c1	i	i	i	i	i	nt
CCOC(=O)C1CCCN(C(=O)c2ccc3oc(CCc4ccccc4)nc3c2)C1 (centres undefined)	i	i	i	i	i	nt
CCC(C)Sc1nnc(NS(=O)(=O)Cc2ccccc2)s1 (centres undefined)	i	i	i	i	i	nt
Oc1c(CN2CCN(c3ccccc3)CC2)cc(Br)c2cccnc12	i	i	i	59	i	2.4µM
CCn1c(=O)n(CC)c2cc(N3CCCC3)c(NC(=O)c3ccccc3C)cc21	i	i	i	i	i	nt
O=C(NCCc1cnc[nH]1)c1ccc(-c2ccccc2)cc1	i	i	i	i	i	nt
Oc1c(CN2CCOCC2)cc(COCc2ccccc2)c2cccnc12	i	i	i	56	i	4µM
CCC(=O)NC(c1ccc(OC)cc1)c1cc(Cl)c2cccnc2c1O (centres undefined)	i	nt	i	i	i	nt
c1ccc(N=Nc2ccc3cccccc2-3)cc1	i	nt	i	57	i	3.2µM
Cc1ccc(/C=N/NC(=S)N2CCOCC2)cc1	i	i	i	45	i	i
COc1ccccc1N1CCN(Cc2ccc(OC)c(OC)c2OC)CC1	i	i	i	i	i	nt
CC(C)NC(=O)Nc1ccc2c(c1)CC(=O)N([C@H](C)CO)C[C@H](C)[C@H](CN(C)S(=O)(=O)c1cccs1)O2	nt	nt	nt	108	nt	i
O=C(NC[C@@H]1[C@H](c2ccccc2)[C@H](CO)N1Cc1ccccn1)C1CC1	nt	nt	nt	46	nt	i
CC(C)C#Cc1ccc2c(c1)O[C@@H](CN(C)C(=O)CN(C)C)[C@@H](C)CN([C@@H](C)CO)S2(=O)=O	nt	nt	nt	99	nt	i
SMILES	CAL PDZ FP-1	CAL PDZ FP-2	AI-2 QS mod	ARNT TACC3 PPI	Rce1 inhib	AlphaScreen ctr
CO[C@@H]1CN(C)C(=O)c2cc(NC(=O)c3ccccc3)ccc2OC[C@@H](C)N(C(=O)C2CC2)C[C@H]1C	nt	nt	nt	12.1	nt	i
C[C@@H]1CCCCO[C@H](CN(C)Cc2ccc3c(c2)OCO3)[C@@H](C)CN([C@@H](C)CO)C(=O)c2cc(NC(=O)Nc3ccc(C(F)(F)F)cc3)ccc2O1	nt	nt	nt	i	nt	nt
C#CCOCCOCCOCCNc1nc(N2CCN(C(=O)[C@H](CCCCN)n3cc([C@@H](N)CO)nn3)CC2)nc(N2CCN(C(=O)[C@H](Cc3ccc(O)cc3)n3cc([C@@H](N)CC(C)C)nn3)CC2)n1	i	i	i	38.2	i	i
CC1=NN(c2ccc(Cl)c(C(=O)O)c2)C(=O)C1	i	i	i	i	i	nt
C[C@@H]1CCCCO[C@@H](CN(C)C(=O)Nc2ccccc2)[C@H](C)CN([C@H](C)CO)C(=O)c2cc(NC(=O)CCCN(C)C)ccc2O1	nt	nt	nt	i	nt	nt
Cc1cccc(N2CCN(Cc3oc(CO)cc(=O)c3O)CC2)c1C	i	i	i	i	i	nt

Assay outcomes (PubChem BioAssay)
